The record followed here is ChEMBL document CHEMBL1157311, “Aurilides B and C, cancer cell toxins from a Papua New Guinea collection of the marine cyanobacterium Lyngbya majuscula” (2006).

The test system of assay [1] is NCI-H460. In words: Cytotoxicity against human NCI-H460 cells after 48 hrs by MTT assay. The format is functional. As to conditions: NCI-H460, 48 h, read-out: LC50 (the source's name). In a few lines:
(§1)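 Cells seeded at 6000/well and grown 24 h, then given test chemicals dissolved in DMSO and diluted in serum-free medium (DMSO under 0.5% final). Viability read by MTT reduction after 48 h exposure; LC50 reported. Method follows Alley et al.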

Assay [2] in a line: Cytotoxicity against mouse Neuro2a cells after 48 hrs by MTT assay. The format is functional. The conditions noted are these: N2a, read-out: LC50 (the source's name). In a few lines:
as §1

Regarding `CC/C=C(\C)[C@H]1OC(=O)[C@H](C)N(C)C(=O)[C@H](C(C)C)NC(=O)CN(C)C(=O)[C@H]([C@H](C)CC)N(C)C(=O)[C@H](C(C)C)NC(=O)[C@@H](C(C)C)OC(=O)/C(C)=C/C[C@H](O)[C@@H]1C` [AURILIDE C], the values for the CC50 in assay [1] and in assay [2] were 130 nM and 50 nM, respectively.
